pIC50: −log10 of the molar value. Activity calls are given as the source filed them. The calls are words filed in the database; no cut-off is given here.
Tests used:
[1] = Cytotoxicity against human COLON cells after 48 hrs by SRB assay; format: functional
Method in brief: (§1)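 NCI-60 screen: single-dose pass at 10^-5 M, then a five-concentration assay from 10^-9 to 10^-4 M (highest 100 μM). Exposure was 48 h under standard NCI protocols. GI50, TGI and LC50 were derived per cell line and averaged by subpanel. Repeated tests are the mean of two experiments.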

Renal cancer cell line = experiment: Cytotoxicity against human renal cancer cells after 48 hrs by SRB assay; format: functional; method in brief: as §1
HeLa [2] = experiment: Cell cycle arrest in human HeLa cells assessed as reduction in accumulation of cells at G1 phase up to 1000 nM after 24 hrs by propidium iodide staining-based flow cytometric analysis; format: functional
Method in brief: (§2)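 Cells exposed to a range of concentrations for 24 h (HeLa at 5×10^5 cells), then fixed in ice-cold 70% ethanol. Lysis buffer with RNase A and 0.1% Triton X-100 was applied before PI staining. DNA content was read by flow cytometry and G1/S/G2/M fractions taken from DNA histograms. Mean ± SEM of two independent experiments.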

Breast carcinoma cell = experiment: Cytotoxicity against human breast cancer cells after 48 hrs by SRB assay; format: functional; method in brief: as §1
[3] = Cytotoxicity against human PBL after 72 hrs by MTT assay; format: cell-based; conditions: peripheral blood lymphocytes (PBL)
Method in brief: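 Lymphocytes from healthy donors were isolated on a Lymphoprep gradient and held overnight in RPMI-1640 with 10% FBS. Non-adherent cells were set at 5×10^5 cells/mL, either resting or stimulated with 2.5 μg/mL PHA. Cells were exposed to a range of compound concentrations for 72 h and viability read by MTT. GI50 is the mean ± SEM of three separate experiments.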

E0771 [4] = experiment: Growth inhibition of mouse E0771 cells after 72 hrs by MTT assay; format: functional; conditions: E0771, 72 h
Method in brief: (§3)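 Murine BL6-B16 melanoma and EO771 breast tumor cells were exposed to compound for 72 h. GI50 is reported ± error.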

B16-BL6 = experiment: Growth inhibition of mouse B16-BL6 cells after 72 hrs by MTT assay; format: functional; conditions: B16-BL6, 72 h; method in brief: as §3
HT-29 = experiment: Cell cycle arrest in human HT-29 cells assessed as reduction in accumulation of cells at G1 phase up to 1000 nM after 24 hrs by propidium iodide staining-based flow cytometric analysis; format: functional; method in brief: as §2
HeLa [5] = experiment: Induction of apoptosis in human HeLa cells assessed as increase in caspase-9 activity at 50 to 250 nM after 24 hrs by Western blot analysis; format: functional, cell-based
Method in brief: (§4)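 HeLa cells treated 24 h, washed in ice-cold PBS and lysed on ice 30 min. Lysates were spun at 15000 x g, 4 °C. 10 µg protein run on SDS-PAGE and blotted to PVDF. Blots were blocked in 5% BSA overnight at 4 °C and probed 2 h at room temperature. Detection by HRP-secondary and ECL, with bands normalized to β-actin as fold of untreated. Three independent experiments, one-way ANOVA/Dunnett.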

K562 [6] = experiment: Cytotoxicity against human K562 cells after 48 hrs by SRB assay; format: functional, cell-based
HeLa [7] = experiment: Cell cycle arrest in human HeLa cells assessed as decrease in p-cdc25c expression at 50 to 250 nM after 24 hrs by Western blot analysis; format: functional, cell-based; method in brief: as §4
HeLa [8] = experiment: Induction of apoptosis in human HeLa cells assessed as decrease in Mcl-1 levels at 50 to 250 nM after 24 hrs by Western blot analysis; format: functional, cell-based; method in brief: as §4
Tubulin (Bos taurus) = Tubulin (Bos taurus) (UniProt Q6B856+Q862L2+Q862F3); experiment: Inhibition of [3H]colchicine binding to bovine brain tubulin at 50 uM after 20 mins relative to control
Method in brief: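 Reaction mixtures held 1 μM tubulin, 5 μM [³H]colchicine and test compound at 5 or 50 μM. Read-out was percent inhibition of colchicine binding.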

HeLa [9] = experiment: Induction of apoptosis in human HeLa cells assessed as increase in cleaved PARP levels at 50 nM after 24 hrs by Western blot analysis; format: functional, cell-based; method in brief: as §4
Prostatic carcinoma cell = experiment: Cytotoxicity against human prostate cancer cells after 48 hrs by SRB assay; format: functional; method in brief: as §1
K562 [10] = experiment: Cell cycle arrest in human K562 cells assessed as mitotic index at IC50 by Giemsa staining-based assay (reference value: 3%); format: functional
A549 = experiment: Cell cycle arrest in human A549 cells assessed as accumulation of cells at G2/M phase at 50 nM after 24 hrs by propidium iodide staining-based flow cytometric analysis relative to control; format: functional; method in brief: as §2
HeLa [11] = experiment: Induction of apoptosis in human HeLa cells at 250 nM after 24 to 48 hrs by Annexin V-FITC/propidium iodide staining-based flow cytometric analysis; format: functional, cell-based
Method in brief: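 HeLa cells exposed 24 or 48 h to 250, 500 or 1000 nM; annexin-V-FITC plus PI double staining for surface phosphatidylserine and DNA, measured by flow cytometry. Mean ± SEM of three independent experiments.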

[12] = Toxicity in C57BL/6 mouse implanted with mouse B16-BL6 cells assessed as effect on body weight at 7.5 to 15 mg/kg, ip dosed every day for 18 days; format: organism-based; conditions: in vivo, 432 h, in the assay text read “every other day” for “every day”
Method in brief: (§5)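 C57BL/6 mice, six weeks old, received 2.5×10^5 BL6-B16 or E0771 cells s.c. in the dorsolateral flank in PBS. Dosing began once tumours reached about 100 mm³: 7.5 or 15 mg/kg i.p. every other day in 50 μL DMSO. Vehicle and CA-4P 30 mg/kg served as controls. Body weight was monitored, with 5 animals per group.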

E0771 [13] = experiment: Antitumor activity mouse E0771 cells implanted in C57BL/6 mouse assessed tumor growth inhibition at 7.5 mg/kg, ip dosed every other day for 20 days relative to control; format: functional; conditions: 480 h, read-out: TGI
Method in brief: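 Syngeneic allograft: C57BL/6 mice, six weeks old, given 2.5×10^5 BL6-B16 or E0771 cells subcutaneously in the dorsolateral flank in PBS. Dosing began at about 100 mm³. Test compound or reference was given intraperitoneally every other day in 50 μL DMSO, with DMSO vehicle controls. Tumor volume was compared with the vehicle group, 5 animals per group, mean ± SEM, by 2-way ANOVA with Bonferroni correction.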

Leukemia cell = experiment: Cytotoxicity against human leukemia cells after 48 hrs by SRB assay; format: functional; method in brief: as §1
K562 [14] = experiment: Cytotoxicity against human K562 cells after 16 hrs by SRB assay; conditions: K562, 16 h
HeLa [15] = experiment: Induction of apoptosis in human HeLa cells assessed as decrease in Bcl-2 levels at 50 to 250 nM after 24 hrs by Western blot analysis; format: functional, cell-based; method in brief: as §4
[16] = Toxicity in C57BL/6 mouse implanted with mouse E0771 cells assessed as effect on body weight at 7.5 to 15 mg/kg, ip dosed every day for 20 days; format: organism-based; conditions: in vivo, 480 h, in the assay text read “every other day” for “every day”; method in brief: as §5
Melanoma cell line = experiment: Cytotoxicity against human melanoma cells after 48 hrs by SRB assay; format: functional; method in brief: as §1
[17] = read-out: LC50 (the source's name)

For `O=C1Nc2c(ccc3ccccc23)C1=Cc1c(-c2ccncc2)nc2sccn12`, the GI50 [1] was 0.03 µM, the TGI [1] was 39.9 µM and the CC50 [1, 17] was 77 µM. For the same molecule, the GI50 (Renal cancer cell line) was 11.8 µM, the TGI (Renal cancer cell line) was 70.1 µM and the Activity (HeLa [2]) was “Active”. For the same molecule, the GI50 (Breast carcinoma cell) was 0.04 µM, the LC50 (concentration killing 50% of cells) (Breast carcinoma cell) was 99 µM and the TGI (Breast carcinoma cell) was 71.3 µM. The GI50 at 72 h [3] was 4.5 µM, the GI50 (E0771 [4]) was 0.015 µM and the GI50 (B16-BL6) was 0.305 µM. For the same molecule, the Activity (HT-29) was “Active”, the Activity (HeLa [5]) was “Active” and the Activity (K562 [6]) was “Dose-dependent effect”. For the same molecule, the Activity (HeLa [7]) was “Active”, the Activity (HeLa [8]) was “Active” and the inhibition (Tubulin (Bos taurus)) was 51%. The Activity (HeLa [9]) was “Active”, the GI50 (Prostatic carcinoma cell) was 0.02 µM and the TGI (Prostatic carcinoma cell) was 55.9 µM. The CC50 (Prostatic carcinoma cell; [17]) was 80.1 µM, the Activity (K562 [10]) was 12% and the Activity (A549) was >80%. For the same molecule, the Activity (HeLa [11]) was “Active”, the Activity [12] was “Non-Toxic” and the inhibition in vivo at 7.5 mg/kg (E0771 [13]) was 51.8%. It also gave a GI50 (Leukemia cell) of 0.03 µM, a TGI (Leukemia cell) of 79.5 µM and a pIC50 (K562 [14]) of 7.52. For the same molecule, the Activity (HeLa [15]) was “Active”, the Activity [16] was “Non-Toxic” and the GI50 (Melanoma cell line) was 7.16 µM. The TGI (Melanoma cell line) was 72.9 µM and the CC50 (Melanoma cell line; [17]) was 95.3 µM.

Source: ChEMBL document CHEMBL4316599, “Synthesis, in vitro and in vivo biological evaluation of substituted 3-(5-imidazo[2,1-b]thiazolylmethylene)-2-indolinones as new potent anticancer agents” (Eur J Med Chem, 2019)
